In ChEMBL document CHEMBL3877241 (J Med Chem, 2016):
pIC50: −log10 of the molar value.

Tests used:
[1] = target: Tyrosine-protein kinase JAK2 (Homo sapiens, UniProt O60674); assay: Inhibition of JAK2 (unknown origin) preincubated for 20 mins followed by [33P]ATP addition measured after 120 mins by Hotspot assay
[2] = Antiproliferative activity against human MCF7 cells after 72 hrs by MTT assay; assay type: functional, cell-based; details: MCF7, 72 h
[3] = target: T1, High affinity nerve growth factor receptor (Homo sapiens, UniProt P04629); assay: Inhibition of human NTRK1 (G475 to G790 residues) expressed in mammalian expression system assessed as residual activity at 100 nM by KINOMEScan assay relative to control
In short: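 DiscoveRx competition-binding panel of 97 kinases, measuring binding to the kinase ATP site rather than catalytic turnover. The test compound was run at a single 100 nM concentration. Results are given as % of control binding.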
Target sequence in this assay (P04629 33-796 limits assumed): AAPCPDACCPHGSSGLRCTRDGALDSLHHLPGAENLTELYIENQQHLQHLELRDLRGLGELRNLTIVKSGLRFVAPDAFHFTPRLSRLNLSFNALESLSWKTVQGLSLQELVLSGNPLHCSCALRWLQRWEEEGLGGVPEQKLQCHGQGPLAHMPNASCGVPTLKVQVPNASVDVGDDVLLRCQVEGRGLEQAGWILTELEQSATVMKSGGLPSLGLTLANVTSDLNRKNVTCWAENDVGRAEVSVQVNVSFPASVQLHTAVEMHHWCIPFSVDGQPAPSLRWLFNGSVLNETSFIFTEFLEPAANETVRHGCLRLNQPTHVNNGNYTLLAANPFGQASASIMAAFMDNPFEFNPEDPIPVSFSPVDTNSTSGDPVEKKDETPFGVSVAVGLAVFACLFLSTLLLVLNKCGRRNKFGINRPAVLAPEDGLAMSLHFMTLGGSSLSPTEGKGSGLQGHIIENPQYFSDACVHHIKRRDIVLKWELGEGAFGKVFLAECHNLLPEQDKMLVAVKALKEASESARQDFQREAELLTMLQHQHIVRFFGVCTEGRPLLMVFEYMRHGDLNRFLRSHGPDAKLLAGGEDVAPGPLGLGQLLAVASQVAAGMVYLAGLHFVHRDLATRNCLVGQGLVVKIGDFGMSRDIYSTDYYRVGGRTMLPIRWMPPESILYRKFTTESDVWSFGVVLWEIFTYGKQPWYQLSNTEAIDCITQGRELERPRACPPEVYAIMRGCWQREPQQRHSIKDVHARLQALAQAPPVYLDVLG

MOLM-14 = assay: Induction of apoptosis in human MOLM14 cells assessed as live cells at 1.5 uM after 48 hrs by Annexin-V FITC/propidium iodide staining based flow cytometry (reference value: 94 to 94.1%); assay type: functional
[4] = Growth inhibition of human HL60 cells at 4 uM relative to control; assay type: functional; details: HL-60, read-out: GI
[5] = target: T1, High affinity nerve growth factor receptor; assay: Inhibition of human NTRK1 (G475 to G790 residues) expressed in mammalian expression system by KINOMEScan assay
Target sequence in this assay (P04629 whole entry, the tested form may be a part): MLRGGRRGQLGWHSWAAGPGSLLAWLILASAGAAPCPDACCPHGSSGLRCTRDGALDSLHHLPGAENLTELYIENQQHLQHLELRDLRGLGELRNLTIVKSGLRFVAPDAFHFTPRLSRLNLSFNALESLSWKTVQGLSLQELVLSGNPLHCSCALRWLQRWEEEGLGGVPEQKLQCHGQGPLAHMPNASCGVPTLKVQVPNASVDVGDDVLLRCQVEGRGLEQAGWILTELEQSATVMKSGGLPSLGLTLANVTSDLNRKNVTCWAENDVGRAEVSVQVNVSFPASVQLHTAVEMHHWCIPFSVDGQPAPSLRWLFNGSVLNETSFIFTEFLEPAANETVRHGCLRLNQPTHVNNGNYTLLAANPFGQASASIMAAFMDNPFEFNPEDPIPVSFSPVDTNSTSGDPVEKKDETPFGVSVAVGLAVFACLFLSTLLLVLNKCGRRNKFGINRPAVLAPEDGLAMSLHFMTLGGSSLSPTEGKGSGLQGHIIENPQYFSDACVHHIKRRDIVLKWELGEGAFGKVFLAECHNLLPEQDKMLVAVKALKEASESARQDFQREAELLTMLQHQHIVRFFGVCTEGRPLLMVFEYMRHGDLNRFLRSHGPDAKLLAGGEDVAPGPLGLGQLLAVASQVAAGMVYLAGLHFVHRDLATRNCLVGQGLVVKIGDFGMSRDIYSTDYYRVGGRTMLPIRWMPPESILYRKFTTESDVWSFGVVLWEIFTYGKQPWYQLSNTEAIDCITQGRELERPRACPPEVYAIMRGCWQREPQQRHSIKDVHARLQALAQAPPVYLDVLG

[6] = Antiproliferative activity against human PC3 cells after 72 hrs by MTT assay; assay type: functional, cell-based; details: PC-3, 72 h

Tyrosine-protein kinase JAK2, sequence (O60674 whole entry): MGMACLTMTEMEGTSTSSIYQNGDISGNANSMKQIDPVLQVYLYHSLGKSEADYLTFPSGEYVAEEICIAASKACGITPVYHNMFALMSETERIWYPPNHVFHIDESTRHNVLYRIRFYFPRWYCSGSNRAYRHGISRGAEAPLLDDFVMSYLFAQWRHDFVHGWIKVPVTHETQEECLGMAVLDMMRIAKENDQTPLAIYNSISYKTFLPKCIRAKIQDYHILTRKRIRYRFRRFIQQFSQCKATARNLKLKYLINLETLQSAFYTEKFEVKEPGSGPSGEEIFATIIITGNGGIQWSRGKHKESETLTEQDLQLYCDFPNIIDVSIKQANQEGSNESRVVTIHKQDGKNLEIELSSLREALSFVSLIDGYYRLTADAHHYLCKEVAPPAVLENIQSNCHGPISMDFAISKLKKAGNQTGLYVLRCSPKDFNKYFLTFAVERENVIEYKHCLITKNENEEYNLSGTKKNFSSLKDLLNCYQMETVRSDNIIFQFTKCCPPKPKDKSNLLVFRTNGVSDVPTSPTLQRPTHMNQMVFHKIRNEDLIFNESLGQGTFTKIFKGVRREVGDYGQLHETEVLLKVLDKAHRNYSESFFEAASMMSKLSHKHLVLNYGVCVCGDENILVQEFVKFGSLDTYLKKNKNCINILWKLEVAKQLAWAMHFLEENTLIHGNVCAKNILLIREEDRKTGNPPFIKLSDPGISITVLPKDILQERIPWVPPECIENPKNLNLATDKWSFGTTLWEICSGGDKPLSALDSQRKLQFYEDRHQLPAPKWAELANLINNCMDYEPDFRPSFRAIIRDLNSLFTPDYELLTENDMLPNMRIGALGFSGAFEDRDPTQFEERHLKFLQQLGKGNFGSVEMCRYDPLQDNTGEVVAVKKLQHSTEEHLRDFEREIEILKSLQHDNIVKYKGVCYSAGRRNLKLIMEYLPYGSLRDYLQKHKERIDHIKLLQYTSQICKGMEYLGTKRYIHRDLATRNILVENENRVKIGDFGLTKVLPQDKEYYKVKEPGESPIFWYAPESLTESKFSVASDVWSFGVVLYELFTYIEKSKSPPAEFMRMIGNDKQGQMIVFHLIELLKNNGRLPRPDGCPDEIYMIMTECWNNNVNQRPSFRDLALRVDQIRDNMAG

Question: With `O=C(CCCCCCOc1ccc2cc1COC/C=C/COCc1cccc(c1)-c1ccnc(n1)N2)NO` as the compound, how does the pIC50 [1] read?
Answer: 8.85

Question: What about the pIC50 [2] of the same compound?
Answer: 5.83

Question: And the Activity [3]?
Answer: 13%

Question: And the Activity (MOLM-14)?
Answer: 74.1%

Question: And the inhibition of growth at 4 µM [4]?
Answer: 47%

Question: What about the pIC50 [5] of the same compound?
Answer: 5.00 to 6.00

Question: And the pIC50 [6]?
Answer: 5.77
